ChEMBL document CHEMBL4052646, “Synthesis of nοvel artemisinin dimers with polyamine linkers and evaluation of their potential as anticancer agents” (Bioorg Med Chem, 2017)
Calls of active or inactive are those of the source. The rule behind the calls is not given here.

Tests used:
[1] = system: HUVEC; test: Cytotoxicity against HUVEC assessed as reduction in cell number at 10 uM after 48 hrs by MTT assay; assay type: functional, Homo sapiens
Summary of the method: (§1)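 Cells seeded at 10×10^3 (MCF7) or 15×10^3 (HUVEC, primary from umbilical cords, passages 2-3) per well, exposed to agents at different concentrations up to 10 µM for 48 h. MTT added at 1/10 medium volume, 2 h at 37°C, formazan dissolved in acidified isopropanol, absorbance read at 490 nm. Confirmed by haemocytometer counts. IC50 and maximal percent decrease interpolated from graphs. Mean ± S.E.M. versus untreated cells.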

[2] = system: Chorioallantoic membrane; test: In vivo antiangiogenic activity in Leghorn chicken embryo chorioallantoic membrane assessed as decrease in total vessel length at 10 nmol/egg after 48 hrs relative to control; assay type: functional, Gallus gallus; parameters: scale not given: the % may be the effect or the level left
Summary of the method: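 Windows opened in fertilized Leghorn eggs on day 4. On day 9, agent in 20 µl PBS applied to 1 cm² of CAM inside a plastic ring. After 48 h at 37°C, CAMs fixed in situ, excised and air-dried. Total vessel length measured by image analysis as percent change versus control. At least three experiments, 10–20 eggs per point.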

[3] = system: HUVEC; test: Cytotoxicity against HUVEC assessed as reduction in cell number after 48 hrs by MTT assay; assay type: functional, cell-based; conditions: Homo sapiens; summary of the method: as §1
[4] = system: MCF7; test: Cytotoxicity against human MCF7 cells assessed as reduction in cell number at 10 uM after 48 hrs by MTT assay; assay type: functional; summary of the method: as §1
[5] = system: MCF7; test: Cytotoxicity against human MCF7 cells assessed as reduction in cell number after 48 hrs by MTT assay; assay type: functional, cell-based; conditions: for IC50: MCF7, 48 h; summary of the method: as §1
[6] = system: MCF7; test: Decrease in pleiotrophin protein expression in human MCF7 cell lysate at 10 uM after 24 hrs by Western blot analysis; assay type: functional, cell-based
Summary of the method: (§2)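 MCF7 cells treated with 10 µM agent for 24 h. PTN in the whole conditioned medium was captured on heparin-Sepharose for 16 h at 4°C and eluted in reducing Laemmli buffer. Lysates were run in parallel. Blots were probed with mouse anti-PTN (1:1,000), normalised to β-actin, and quantified by densitometry as percent of untreated (n=3).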

[7] = system: MCF7; test: Induction of apoptosis in human MCF7 cells at 10 uM after 48 hrs by Annexin V-FITC/PI staining based flow cytometry; assay type: functional, cell-based
[8] = system: MCF7; test: Induction of ROS production in human MCF7 cells after 4 to 6 hrs by carboxy-H2DCFDA dye based fluorescence assay; assay type: functional, cell-based
Summary of the method: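 MCF7 cells seeded at 15×10^3/well, exposed to agents 24 h later for 4 h. After PBS washes, cells loaded with 50 µM carboxy-H2DCFDA for 15 min in the dark. Fluorescence read at excitation 492–495 nm and emission 517–527 nm.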

[9] = system: MCF7; test: Decrease in pleiotrophin secretion in conditioned media of human MCF7 cells at 10 uM after 24 hrs by Western blot analysis; assay type: functional, cell-based; summary of the method: as §2
[10] = system: MCF7; test: Induction of necrosis in human MCF7 cells at 10 uM after 48 hrs by Annexin V-FITC/PI staining based flow cytometry; assay type: functional, cell-based
[11] = system: MCF7; test: Cytotoxicity against human MCF7 cells assessed as reduction in cell number at 10 uM cotreated with spermidine after 48 hrs by MTT assay; assay type: functional, cell-based
Summary of the method: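 MCF7 cells given the conjugate, the unconjugated artemisinin derivative, spermidine, or the derivative plus spermidine, each at 10 µM, for 48 h. Cell number measured by MTT at 490 nm after formazan solubilisation in acidified isopropanol. Reported as mean ± S.E.M. relative to untreated cells.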

Row | Structure (SMILES) | Efficacy [1] [%] | Activity [2] [%] | IC50 [3] [nM] | Efficacy [4] [%] | Activity [5] | IC50 [5] [nM] | Activity [6] | Activity [7] | Activity [8] | Activity [9] | Activity [10] | Activity [11]
1 | C[C@H]1[C@@H](O)O[C@@H]2O[C@@]3(C)CC[C@H]4[C@H](C)CC[C@@H]1[C@@]24OO3 [ARTENIMOL] | 28 | 2.8 | 1400 | – | – | – | – | – | – | – | – | –
2 | C[C@H]1[C@@H](OCCOCCOC(=O)NCCCCNC(=O)OCCOCCO[C@H]2O[C@@H]3O[C@@]4(C)CC[C@H]5[C@H](C)CC[C@@H]([C@H]2C)[C@@]35OO4)O[C@@H]2O[C@@]3(C)CC[C@H]4[C@H](C)CC[C@@H]1[C@@]24OO3 | – | – | – | 50 | Dose-dependent effect | 1000 | – | – | – | – | – | –
3 | COC(=O)N(CCCCNC(=O)OCCOCCN1C(=O)[C@H](C)[C@@H]2CC[C@@H](C)[C@@H]3CC[C@@]4(C)OO[C@]32[C@H]1O4)CCCNC(=O)OCCOCCN1C(=O)[C@H](C)[C@@H]2CC[C@@H](C)[C@@H]3CC[C@@]4(C)OO[C@]32[C@H]1O4 | – | – | – | 39 | Dose-dependent effect | 999 | – | – | – | – | – | –
4 | COC(=O)N(CCCCN(CCCNC(=O)OCCC[C@H]1O[C@@H]2O[C@@]3(C)CC[C@H]4[C@H](C)CC[C@@H]([C@H]1C)[C@@]24OO3)C(=O)OC)CCCNC(=O)OCCC[C@H]1O[C@@H]2O[C@@]3(C)CC[C@H]4[C@H](C)CC[C@@H]([C@H]1C)[C@@]24OO3 | 27 | 22 | 7500 | 70 | Dose-dependent effect | 1000 | Active | inactive | Active | Active | inactive | –
5 | C[C@@H]1CC[C@H]2[C@@H](C)C(=O)N(CCOCCOC(=O)NCCCCNC(=O)OCCOCCN3C(=O)[C@H](C)[C@@H]4CC[C@@H](C)[C@@H]5CC[C@@]6(C)OO[C@]54[C@H]3O6)[C@@H]3O[C@@]4(C)CC[C@@H]1[C@@]23OO4 | 23 | – | 2300 | 52 | Dose-dependent effect | 999 | Active | inactive | Active | Active | inactive | –
6 | C[C@H]1[C@@H](CCCOC(=O)NCCCCNC(=O)OCCC[C@H]2O[C@@H]3O[C@@]4(C)CC[C@H]5[C@H](C)CC[C@@H]([C@H]2C)[C@@]35OO4)O[C@@H]2O[C@@]3(C)CC[C@H]4[C@H](C)CC[C@@H]1[C@@]24OO3 | 27 | 14.3 | 3600 | 61 | Dose-dependent effect | 1000 | Active | inactive | Active | Active | inactive | –
7 | COC(=O)N(CCCCN(CCCNC(=O)OCCOCCO[C@H]1O[C@@H]2O[C@@]3(C)CC[C@H]4[C@H](C)CC[C@@H]([C@H]1C)[C@@]24OO3)C(=O)OC)CCCNC(=O)OCCOCCO[C@H]1O[C@@H]2O[C@@]3(C)CC[C@H]4[C@H](C)CC[C@@H]([C@H]1C)[C@@]24OO3 | – | – | – | 64 | Dose-dependent effect | 1000 | – | – | – | – | – | –
8 | C[C@H]1[C@@H](CCCO)O[C@@H]2O[C@]3(C)CC[C@H]4[C@H](C)CC[C@@H]1[C@@]24OO3 | – | – | – | – | – | – | – | – | – | – | – | inactive
9 | COC(=O)N(CCCCNC(=O)OCCC[C@H]1O[C@@H]2O[C@@]3(C)CC[C@H]4[C@H](C)CC[C@@H]([C@H]1C)[C@@]24OO3)CCCNC(=O)OCCC[C@H]1O[C@@H]2O[C@@]3(C)CC[C@H]4[C@H](C)CC[C@@H]([C@H]1C)[C@@]24OO3 | 35 | 12 | 1200 | 76 | Dose-dependent effect | 1000 | Active | inactive | inactive | Active | inactive | –
10 | C[C@@H]1CC[C@H]2[C@@H](C)C(=O)O[C@@H]3O[C@@]4(C)CC[C@@H]1[C@]32OO4 [ARTEMISININ] | 22 | 6.3 | 1100 | 14 | Dose-dependent effect | – | Active | inactive | Active | Active | inactive | –
11 | COC(=O)N(CCCCNC(=O)OCCOCCO[C@H]1O[C@@H]2O[C@@]3(C)CC[C@H]4[C@H](C)CC[C@@H]([C@H]1C)[C@@]24OO3)CCCNC(=O)OCCOCCO[C@H]1O[C@@H]2O[C@@]3(C)CC[C@H]4[C@H](C)CC[C@@H]([C@H]1C)[C@@]24OO3 | – | – | – | 11.2 | – | – | – | – | – | – | – | –
12 | COC(=O)N(CCCCN(CCCNC(=O)OCCOCCN1C(=O)[C@H](C)[C@@H]2CC[C@@H](C)[C@@H]3CC[C@@]4(C)OO[C@]32[C@H]1O4)C(=O)OC)CCCNC(=O)OCCOCCN1C(=O)[C@H](C)[C@@H]2CC[C@@H](C)[C@@H]3CC[C@@]4(C)OO[C@]32[C@H]1O4 | – | – | – | 48 | Dose-dependent effect | 1000 | – | – | – | – | – | –
